Results from ChEMBL document CHEMBL2321839, “Novel limonene and citral based 2,5-disubstituted-1,3,4-oxadiazoles: a natural product coupled approach to semicarbazones for antiepileptic activity” (Bioorg Med Chem Lett, 2013).
Calls of active or inactive are those of the source. The calls are words filed in the database; no cut-off is given here.

How the values were obtained:
Mus musculus [1] = experiment: Neurotoxicity against Swiss albino mouse by rotarod test at 300 mg/kg, ip after 4 hrs; format: toxicity, organism-based; parameters: dose 300 mg/kg, route intraperitoneal; conditions: in vivo
How it was run: (§1)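 Acute neurotoxicity tested by rotorod in male Swiss albino mice (18–25 g) given 30, 100 or 300 mg/kg ip. Read at 0.5 and 4.0 h post-dose. Result is the minimal dose causing toxicity in half or more of the animals; a dash means none up to 300 mg/kg.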

Mus musculus [2] = experiment: Antiepileptic activity in Swiss albino mouse assessed as protection against maximal-electric shock-induced seizures at 300 mg/kg, ip measured after 0.5 hrs; format: functional, organism-based; parameters: dose 300 mg/kg
How it was run: (§2)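 Male Swiss albino mice (18–25 g), compounds given ip at 30, 100 and 300 mg/kg. Seizures induced by maximal electroshock (MES) or subcutaneous pentylenetetrazole (scPTZ). Protection scored at 0.5 and 4.0 h after dosing.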

Mus musculus [3] = experiment: Antiepileptic activity in Swiss albino mouse assessed as protection against scPTZ-induced seizures at 300 mg/kg, ip measured after 0.5 hrs; format: functional, organism-based; parameters: dose 300 mg/kg; how it was run: as §2
Mus musculus [4] = experiment: Neurotoxicity against ip dosed Swiss albino mouse after 0.5 hrs by rotarod test; format: toxicity, organism-based; conditions: in vivo; how it was run: as §1
Rattus norvegicus [5] = experiment: Antiepileptic activity in Wistar rat assessed as protection against scSTY-induced seizures at 300 mg/kg, ip measured after 4 hrs; format: functional, organism-based; parameters: dose 300 mg/kg
How it was run: (§3)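 Male Wistar rats (100–150 g), compounds given ip at 30, 100 and 300 mg/kg. Seizures induced by subcutaneous strychnine (scSTY). Activity read 0.5 and 4.0 h after dosing. Reported as the minimal dose active in at least half of the animals; a dash means no activity at 300 mg/kg.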

Mus musculus [6] = experiment: Antiepileptic activity in Swiss albino mouse assessed as protection against maximal-electric shock-induced seizures at 300 mg/kg, ip measured after 4 hrs; format: functional, organism-based; parameters: dose 300 mg/kg; how it was run: as §2
Mus musculus [7] = experiment: Antiepileptic activity in ip dosed Swiss albino mouse assessed as protection against scPTZ-induced seizures after 4 hrs; format: functional; conditions: read-out: MED; how it was run: as §2
Rattus norvegicus [8] = experiment: Antiepileptic activity in Wistar rat assessed as protection against scSTY-induced seizures at 300 mg/kg, ip measured after 0.5 hrs; format: functional, organism-based; parameters: dose 300 mg/kg; how it was run: as §3
Mus musculus [9] = experiment: Neurotoxicity against Swiss albino mouse by rotarod test at 300 mg/kg, ip after 0.5 hrs; format: toxicity, organism-based; parameters: dose 300 mg/kg, route intraperitoneal; conditions: in vivo; how it was run: as §1
Mus musculus [10] = experiment: Antiepileptic activity in ip dosed Swiss albino mouse assessed as protection against maximal-electric shock-induced seizures after 0.5 hrs; format: functional; conditions: read-out: MED; how it was run: as §2
Mus musculus [11] = experiment: Antiepileptic activity in ip dosed Swiss albino mouse assessed as protection against maximal-electric shock-induced seizures after 4 hrs; format: functional; conditions: read-out: MED; how it was run: as §2
Mus musculus [12] = experiment: Antiepileptic activity in Swiss albino mouse assessed as protection against scPTZ-induced seizures at 300 mg/kg, ip measured after 4 hrs; format: functional, organism-based; parameters: dose 300 mg/kg; how it was run: as §2
Rattus norvegicus [13] = experiment: Antiepileptic activity in ip dosed Wistar rat assessed as protection against scSTY-induced seizures after 4 hrs; format: functional; conditions: read-out: MED; how it was run: as §3
Mus musculus [14] = experiment: Neurotoxicity against ip dosed Swiss albino mouse after 4 hrs by rotarod test; format: toxicity, organism-based; conditions: in vivo; how it was run: as §1
Rattus norvegicus [15] = experiment: Antiepileptic activity in Wistar rat assessed as protection against maximal electric shock-induced seizures at 30 mg/kg, po measured at 1 hr; format: functional
How it was run: (§4)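 Single oral dose of 30 mg/kg in Wistar rats (100–150 g), tested by MES challenge at 0.25, 0.5, 1, 2 and 4 h.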

Rattus norvegicus [16] = experiment: Antiepileptic activity in Wistar rat assessed as protection against maximal electric shock-induced seizures at 30 mg/kg, po measured at 0.5 hrs; format: functional; how it was run: as §4
Rattus norvegicus [17] = experiment: Antiepileptic activity in Wistar rat assessed as protection against maximal electric shock-induced seizures at 30 mg/kg, po measured at 4 hrs; format: functional; how it was run: as §4
Rattus norvegicus [18] = experiment: Antiepileptic activity in Wistar rat assessed as GABA level in medulla oblangata per 100 mg at 100 mg/kg ip after 2 hrs (reference value: 31.86 +/- 4.65 ug); format: functional, Medulla oblongata; conditions: route intraperitoneal
Rattus norvegicus [19] = experiment: Antiepileptic activity in Wistar rat assessed as GABA level in midbrain per 100 mg at 100 mg/kg ip after 2 hrs (reference value: 35.42 +/- 2.14 ug); format: functional; conditions: route intraperitoneal
Rattus norvegicus [20] = experiment: Antiepileptic activity in Wistar rat assessed as GABA level in cerebellum per 100 mg at 100 mg/kg ip after 2 hrs (reference value: 23.48+/- 2.48 ug); format: functional; conditions: route intraperitoneal
Rattus norvegicus [21] = experiment: Neurotoxicity in Wistar rat at 30 mg/kg, po measured at 4 hrs by rotarod test; format: toxicity, organism-based; parameters: dose 30 mg/kg, route oral; conditions: in vivo
How it was run: (§5)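 Neurotoxicity assessed in Wistar rats (100–150 g) after a 30 mg/kg oral dose, read at 0.25, 0.5, 1, 2 and 4 h.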

Rattus norvegicus [22] = experiment: Antiepileptic activity in Wistar rat assessed as protection against maximal electric shock-induced seizures at 30 mg/kg, po measured at 0.25 hrs; format: functional; how it was run: as §4
Rattus norvegicus [23] = experiment: Neurotoxicity in Wistar rat at 30 mg/kg, po measured at 0.25 hrs by rotarod test; format: toxicity, organism-based; parameters: dose 30 mg/kg, route oral; conditions: in vivo; how it was run: as §5
Rattus norvegicus [24] = experiment: Neurotoxicity in Wistar rat at 30 mg/kg, po measured at 1 hr by rotarod test; format: toxicity, organism-based; parameters: dose 30 mg/kg, route oral; conditions: in vivo; how it was run: as §5
Rattus norvegicus [25] = experiment: Antiepileptic activity in Wistar rat assessed as protection against maximal electric shock-induced seizures at 30 mg/kg, po measured at 2 hrs; format: functional; how it was run: as §4
Rattus norvegicus [26] = experiment: Neurotoxicity in Wistar rat at 30 mg/kg, po measured at 2 hrs by rotarod test; format: toxicity, organism-based; parameters: dose 30 mg/kg, route oral; conditions: in vivo; how it was run: as §5
Rattus norvegicus [27] = experiment: Neurotoxicity in Wistar rat at 30 mg/kg, po measured at 0.5 hrs by rotarod test; format: toxicity, organism-based; parameters: dose 30 mg/kg, route oral; conditions: in vivo; how it was run: as §5

| SMILES | Activity (Mus musculus [1]) | Activity (Mus musculus [2]) | Activity (Mus musculus [3]) | Activity (Rattus norvegicus [5]) | minimal effective dose (Mus musculus [7]) [mg/kg] | Activity (Rattus norvegicus [8]) | Activity (Mus musculus [9]) | minimal effective dose (Mus musculus [11]) [mg/kg] | Activity (Mus musculus [12]) | minimal effective dose (Rattus norvegicus [13]) [mg/kg] | also measured |
| --- | --- | --- | --- | --- | --- | --- | --- | --- | --- | --- | --- |
| C=C(C)[C@@H]1CC=C(C)/C(=N/NC(=O)Nc2nnc(-c3cccc(O)c3)o2)C1 | Non-toxic | inactive | inactive | inactive | 300 | inactive | – | – | – | – | MTC (Mus musculus [4]): 300 mg/kg; Activity (Mus musculus [6]): inactive |
| CC(C)=CC/C=C(/C)C/C=N/NC(=O)Nc1nnc(-c2ccc(Cl)cc2)o1 | Non-toxic | – | inactive | inactive | – | inactive | Non-toxic | 300 | inactive | – | minimal effective dose (Mus musculus [10]): 100 mg/kg |
| CC(C)=CC/C=C(/C)C/C=N/NC(=O)Nc1nnc(-c2cccc(O)c2)o1 | Non-toxic | inactive | inactive | inactive | – | inactive | – | – | inactive | – | MTC (Mus musculus [4]): 300 mg/kg; Activity (Mus musculus [6]): inactive |
| C=C(C)[C@@H]1CC=C(C)/C(=N/NC(=O)Nc2nnc(-c3ccc(Cl)cc3)o2)C1 | Non-toxic | – | inactive | – | 300 | inactive | Non-toxic | 300 | – | 300 | minimal effective dose (Mus musculus [10]): 100 mg/kg |
| CC(C)=CC/C=C(/C)C/C=N/NC(=O)Nc1nnc(-c2ccccc2)o1 | – | inactive | inactive | inactive | – | inactive | Non-toxic | – | inactive | – | MTC (Mus musculus [14]): 300 mg/kg; Activity (Mus musculus [6]): inactive |
| C=C(C)[C@@H]1CC=C(C)/C(=N/NC(=O)Nc2nnc(-c3ccccc3)o2)C1 | – | inactive | inactive | inactive | – | inactive | Non-toxic | 300 | inactive | – | MTC (Mus musculus [14]): 300 mg/kg |
| CC(C)=CC/C=C(/C)C/C=N/NC(=O)Nc1nnc(-c2ccc([N+](=O)[O-])cc2)o1 | Non-toxic | – | inactive | – | 300 | inactive | Non-toxic | 300 | – | 300 | Activity (Rattus norvegicus [15]): 25%; Activity (Rattus norvegicus [16]): 0%; minimal effective dose (Mus musculus [10]): 100 mg/kg; Activity (Rattus norvegicus [17]): 50%; Activity (Rattus norvegicus [18]): 36.72 µg; Activity (Rattus norvegicus [19]): 62.56 µg; Activity (Rattus norvegicus [20]): 32.04 µg; Activity (Rattus norvegicus [21]): Non-toxic; Activity (Rattus norvegicus [22]): 50%; Activity (Rattus norvegicus [23]): Non-toxic; Activity (Rattus norvegicus [24]): Non-toxic; Activity (Rattus norvegicus [25]): 25%; Activity (Rattus norvegicus [26]): Non-toxic; Activity (Rattus norvegicus [27]): Non-toxic |
| CC(C)=CC/C=C(/C)C/C=N/NC(=O)Nc1nnc(-c2ccc(O)cc2)o1 | Non-toxic | inactive | inactive | – | 300 | inactive | Non-toxic | 300 | – | 300 | Activity (Rattus norvegicus [18]): 34.42 µg; Activity (Rattus norvegicus [19]): 52.82 µg; Activity (Rattus norvegicus [20]): 28.25 µg |
| C=C(C)[C@@H]1CC=C(C)/C(=N/NC(=O)Nc2nnc(-c3ccc(C)cc3)o2)C1 | Non-toxic | inactive | inactive | inactive | – | inactive | – | 300 | inactive | – | MTC (Mus musculus [4]): 300 mg/kg |
| CC(C)=CC/C=C(/C)C/C=N/NC(=O)Nc1nnc(-c2ccc(C)cc2)o1 | Non-toxic | inactive | inactive | inactive | – | inactive | Non-toxic | 300 | inactive | – | MTC (Mus musculus [14]): 300 mg/kg |
| C=C(C)[C@@H]1CC=C(C)/C(=N/NC(=O)Nc2nnc(-c3ccc(F)cc3)o2)C1 | Non-toxic | – | inactive | – | 300 | inactive | Non-toxic | 300 | – | 300 | Activity (Rattus norvegicus [15]): 0%; Activity (Rattus norvegicus [16]): 25%; minimal effective dose (Mus musculus [10]): 100 mg/kg; Activity (Rattus norvegicus [17]): inactive; Activity (Rattus norvegicus [18]): 42.4 µg; Activity (Rattus norvegicus [19]): 43.56 µg; Activity (Rattus norvegicus [20]): 28.42 µg; Activity (Rattus norvegicus [21]): Non-toxic; Activity (Rattus norvegicus [22]): 25%; Activity (Rattus norvegicus [23]): Non-toxic; Activity (Rattus norvegicus [24]): 0%; Activity (Rattus norvegicus [25]): 25%; Activity (Rattus norvegicus [26]): Non-toxic; Activity (Rattus norvegicus [27]): Non-toxic |
| C=C(C)[C@@H]1CC=C(C)/C(=N/NC(=O)Nc2nnc(-c3ccc(OC)cc3)o2)C1 | Non-toxic | inactive | inactive | – | 300 | inactive | Non-toxic | 300 | – | 300 | – |
| C=C(C)[C@@H]1CC=C(C)/C(=N/NC(=O)Nc2nnc(-c3ccccc3O)o2)C1 | – | inactive | inactive | inactive | – | inactive | Non-toxic | 300 | inactive | – | MTC (Mus musculus [14]): 300 mg/kg |
| COc1ccc(-c2nnc(NC(=O)N/N=C/C/C(C)=C\CC=C(C)C)o2)cc1 | Non-toxic | inactive | inactive | – | – | inactive | Non-toxic | – | inactive | 300 | Activity (Mus musculus [6]): inactive |
| O=C1NC(=O)C(c2ccccc2)(c2ccccc2)N1 [PHENYTOIN] | – | – | inactive | – | – | inactive | – | 30 | inactive | 100 | Activity (Rattus norvegicus [15]): 50%; Activity (Rattus norvegicus [16]): 50%; MTC (Mus musculus [14]): 100 mg/kg; minimal effective dose (Mus musculus [10]): 30 mg/kg; MTC (Mus musculus [4]): 100 mg/kg; Activity (Rattus norvegicus [17]): 0%; Activity (Rattus norvegicus [21]): Non-toxic; Activity (Rattus norvegicus [22]): 75%; Activity (Rattus norvegicus [23]): Non-toxic; Activity (Rattus norvegicus [24]): Non-toxic; Activity (Rattus norvegicus [25]): 75%; Activity (Rattus norvegicus [26]): Non-toxic; Activity (Rattus norvegicus [27]): Non-toxic |
| CC(C)=CC/C=C(/C)C/C=N/NC(=O)Nc1nnc(-c2ccccc2O)o1 | – | inactive | inactive | inactive | 300 | inactive | – | – | – | – | MTC (Mus musculus [4]): 300 mg/kg; Activity (Mus musculus [6]): inactive |
| CC(C)=CC/C=C(/C)C/C=N/NC(=O)Nc1nnc(-c2ccc(F)cc2)o1 | – | inactive | inactive | inactive | 300 | inactive | Non-toxic | 300 | – | – | – |
